Source: PubChem BioAssay
Hits are enriched below; roughly 1.7% of the tested compounds scored in any of these assays.
STEP inh – STEP phosphatase inhibitors, primary screen, biochemical, fluorescence intensity, uHTS | inhibition, % at 20 µM | recombinant STEP, OMFP fluorogenic substrate | 360,000 tested, 0.25% active | Tyrosine-protein phosphatase non-receptor type 5 (Homo sapiens), P54829 | AID 588621, 2011;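 active = inhibition at 20 µM, scaled per plate between control wells, above about 37%, limit read from the data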;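 note: 0% = DMSO with enzyme and substrate and 100% = substrate only without enzyme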
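System: STEP (striatal-enriched tyrosine phosphatase) enzyme, cell-free; medium: Bis-Tris pH 6.0 buffer with DTT, detergent; dosing: 20 µM, 1% DMSO; times: reaction 20 min, ambient temperature; detection: fluorescence, 480/540 nm; read-out basis: normalized % inhibition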
Scp1 inh – Scp-1 phosphatase inhibitors, primary screen, biochemical, colorimetric, uHTS; AID 493091, 2011; 340,000 tested, 0.88% active; inhibition, % at 20 µM; Recombinant Scp1, phosphopeptide, malachite green phosphate absorbance; Carboxy-terminal domain RNA polymerase II polypeptide A small phosphatase 1 (Homo …;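 active = inhibition above about 50% at 20 µM, limit read from the data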;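 note: plate controls were DMSO wells with enzyme for no effect and wells lacking enzyme for full effect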
Target sequence (Q9GZU7 76-261 limits assumed): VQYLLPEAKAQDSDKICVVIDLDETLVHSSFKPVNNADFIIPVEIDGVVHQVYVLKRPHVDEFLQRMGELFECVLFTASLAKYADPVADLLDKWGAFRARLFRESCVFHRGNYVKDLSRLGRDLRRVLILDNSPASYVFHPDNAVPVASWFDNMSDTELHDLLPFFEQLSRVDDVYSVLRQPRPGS
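Material – SCP-1 phosphatase catalytic domain, residues 76-261 · Buffer or medium – Acidic Tris acetate buffer with magnesium and detergent · Also added – Phospho 17-mer peptide substrate · Compound – single 20 µM dose, 1% DMSO · Times – 45 min room-temperature reaction, 5 min colour, 30 min stabiliser · Technique – Phosphate-binding colour reagent, absorbance read at 630 nm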
SUMO1 PPI mod – modulators of SUMO1 protein-protein interactions, primary screen, biochemical, uHTS. Small ubiquitin-related modifier 1 (Homo sapiens), P63165. SUMO1 binding to a labelled peptide, TR-FRET, 1 h. inhibition, % at 20 µM. 360,000 tested, 0.33% active. AID 602429, 2012; in the data active = inhibition above about 37%
Target sequence (P63165 whole entry, looked up): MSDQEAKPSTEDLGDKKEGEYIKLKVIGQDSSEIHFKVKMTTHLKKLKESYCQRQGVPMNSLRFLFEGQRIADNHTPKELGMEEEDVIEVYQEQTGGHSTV
LMPTP inh – LMPTP phosphatase inhibitors, primary screen, biochemical, fluorescence intensity, uHTS. AID 651560, 2012. Low molecular weight phosphotyrosine protein phosphatase (Homo sapiens), P24666. inhibition, % at 20 µM. recombinant LMPTP-A, OMFP fluorogenic substrate. 360,000 tested, 0.22% active;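 active = compounds that cut the enzyme signal by at least half of the control window in the single-dose screen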;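 note: plate controls were DMSO wells with enzyme plus substrate for no effect and substrate without enzyme for full effect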
Target sequence (P24666 whole entry, looked up): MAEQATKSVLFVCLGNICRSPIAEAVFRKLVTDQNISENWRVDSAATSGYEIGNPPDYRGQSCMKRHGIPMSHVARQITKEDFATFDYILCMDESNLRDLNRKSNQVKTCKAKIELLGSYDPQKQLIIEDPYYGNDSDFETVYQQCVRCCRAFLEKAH
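Test system: LMPTP-A phosphatase enzyme. Amount: LMPTP-A at 0.625 nM final in the reaction. Reagent: OMFP substrate, 400 µM final. Times: 50 min at room temperature. Signal: endpoint fluorescence intensity from OMFP dephosphorylation. Read-out basis: % inhibition. Benchmarks: no-enzyme and uninhibited controls.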
DNMT1 inh – human DNMT1 methyltransferase inhibitors, primary screen, biochemical, molecular beacon, fluorescence, HinP1I cleavage, uHTS. DNA (cytosine-5)-methyltransferase 1 (Homo sapiens), P26358. inhibition (reported as % activation of signal), % at 10 µM. 360,000 tested, 0.83% active; in the data active = inhibition above about 50%
DNMT1 interf DR – spectral interference with molecular beacon fluorescence, dose response, artefact control for DNMT1 inhibitor project, biochemical, fluorescent molecular beacon. 200 tested, under 10 active. shares compounds with DNMT1 inh. spectral interference counter-screen. IC50, µM; call rule not given here
DNMT1 confirm – DNMT1 methyltransferase inhibitor retest, confirmation, biochemical, molecular beacon, fluorescence, single concentration | inhibition, % at 10 µM | DNMT1 molecular beacon HinP1I cleavage | shares compounds with DNMT1 inh | 2,300 tested, 8% active;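 active = average inhibition of at least 30% in the single-concentration confirmation test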
Beacon interf – counter-screen for DNMT1 inhibitors: spectral interference. shares compounds with DNMT1 inh. DNMT1 molecular beacon spectral interference counterscreen, fluorescence 485/520. activation (fluorescence interference), % at 10 µM. 2,300 tested, 1% active. AID 602387;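 active = activation of at least 30% at 10 µM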;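 note: DNMT1 catalytic domain with a HinP1I cleavage step and a FAM/dabcyl DNA beacon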
The depositor's hits bear a star; . = no result shown.

SMILES	STEP inh	Scp1 inh	SUMO1 PPI mod	LMPTP inh	DNMT1 inh	DNMT1 confirm	Beacon interf	others
CCN1CCN(C(=O)COc2ccc(S(=O)(=O)N(C)Cc3ccccc3)cc2)CC1	0.1	-8.4	2.5	0.9	1.2	.	.
O=C(NCNC(=O)NC1C(=O)NC(=O)N1CO)NC1C(=O)NC(=O)N1CO (stereo not drawn)	-2.8	16.5	-2.0	-0.3	2.6	.	.
CCN1C(=O)C(=C2C=C(C)N(Cc3ccco3)C(C)=C2)C(=O)N(CC)C1=S	1.1	-15.2	1.6	1.0	-2.0	.	.
CC(C)c1ccc(N2C(=O)NC(=O)/C(=C\C=C\c3ccco3)C2=O)cc1	.	5.5	.	.	.	.	.
CN1CCN(C(=O)COc2ccc(S(=O)(=O)N(C)Cc3ccccc3)cc2)CC1	0.4	-5.2	-2.9	-0.9	54.7*	3.6	8.6
CN(C)C(=O)Oc1ccc2c(=O)c(Oc3ccccc3Br)coc2c1	3.2	-12.1	-1.9	0.7	1.6	.	.
Cc1cc(/C=C2\C(=O)NC(=O)N(c3cccc(F)c3)C2=O)c(C)n1-c1cc(C(=O)O)cc(C(=O)O)c1	8.8	39.1	25.6	0.4	74.9*	9.7	4.1
CCCCOCCCn1c(N)c(C(=O)OCCOC)c2nc3ccccc3nc21	0.8	3.9	39.9*	2.7	51.9*	1.4	0.3
Cc1cc(/C=C2\C(=O)NC(=O)N(c3cccc(Br)c3)C2=O)c(C)n1C	-3.3	-13.8	0.9	0.4	8.4	.	.
C[C@]12CCC3C(CC[C@H]4C[C@@H](O)CC[C@]34C)C1C[C@@H](O)[C@]2(C)O (stereo partly drawn)	-4.1	-12.4	-2.3	-1.9	1.2	.	.
Cc1ccc(Cn2ccccc2=N)cc1	1.0	-12.3	-1.7	-2.7	1.0	.	.
CC(C)N1C(=O)/C(=C/C=C/c2ccco2)C(=O)N(Cc2ccco2)C1=O	2.5	69.9*	8.1	4.7	108.7*	26.7	-0.3	DNMT1 interf DR=>99
CCN1C(=O)C(=C/C=C/c2ccco2)C(=O)N(CC)C1=S	-6.4	54.7*	19.2	6.5	101.5*	11.6	-2.6
O=c1[nH]c(O)c(/C=C2\C=Nc3ccc(OCc4ccccc4)cc32)c(=O)[nH]1	-0.5	-4.5	3.8	1.4	71.0*	8.0	-0.4
CCCCn1c(N)c(C(=O)OCCOC)c2nc3ccccc3nc21	-1.8	2.3	-3.2	-0.9	-13.0	.	.
COC(=O)C1=C(c2ccc(C(C)=O)cc2)C[C@@H]2CC[C@H]1N2C(=O)N1CCC(O)(c2ccc(Cl)cc2)CC1	-1.2	-8.6	7.4	-2.3	0.8	.	.
CCC1CN1P1(=O)OCC(C)([N+](=O)[O-])CO1 (stereo not drawn)	-4.4	14.6	1.7	-1.4	1.7	.	.
CC1CN(c2ccc([N+](=O)[O-])cc2Cl)CCN1 (stereo not drawn)	0.9	-2.8	-17.7	8.9	-0.5	.	.
C#C[C@]1(O)[C@H](O)CC2C3CC[C@H]4C[C@@H](O)CC[C@]4(C)C3CC[C@@]21C (stereo partly drawn)	-2.3	.	3.0	3.4	67.4*	4.2	3.8
O=C1NC(=O)N(Cc2ccccc2)C(=O)/C1=C/C=C/c1ccco1	0.7	-10.6	19.1	1.7	89.7*	1.9	0.8
